{
  "source": "paper PMC7225057",
  "about": "(Journal of molecular biology, 2020)",
  "key": {"[1]": {"target": "RAMP1-CTR.34–141 WT (PNGase F) (Homo sapiens, UniProt O60894+P30988, N125D/N130D/N73D)", "assay": "FP saturation binding, RAMP1-CTR.34–141 WT, PNGase F", "settings": "Figure S8D, 10 nM probe, pH 7.4, N = 3", "in_short": "(§1)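 RAMP1-CTR ECD fusion WT was expressed in HEK293S GnTI cells, TEV-cleaved to remove MBP, then purified by IMAC/SEC. FP saturation binding at room temperature used 10 nM FITC-peptide probe and titrated receptor. Buffer: HEPES pH 7.4 with BSA, maltose, EDTA, Tween 20. Duplicates, pKD by nonlinear fit.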"}, "RAMP1-CTR.34–141 N130D": {"target": "T1, RAMP1-CTR.34–141 N130D (Homo sapiens, UniProt O60894+P30988, N130D/fusion)", "T1 sequence (P30988 34-141 N130D)": "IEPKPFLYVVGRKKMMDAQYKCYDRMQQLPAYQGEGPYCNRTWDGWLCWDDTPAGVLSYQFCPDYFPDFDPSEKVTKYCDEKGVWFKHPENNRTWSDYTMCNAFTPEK", "assay": "FP saturation binding, RAMP1-CTR.34–141 N130D", "settings": "Figure S8D; no enzyme; 10 nM probe, pH 7.4; mean ± SEM, N = 3"}, "[2]": {"target": "T2, RAMP1-CTR.34–141 WT (inactive PNGase F) (Homo sapiens, UniProt O60894+P30988, fusion)", "T2 sequence (P30988 34-141)": "T1 sequence (P30988 34-141 N130D) with D97N", "assay": "FP saturation binding, RAMP1-CTR.34–141 WT, inactive PNGase F", "settings": "Figure S8D, 10 nM probe, pH 7.4, mean ± SEM, N = 3", "in_short": "as §1"}, "[3]": {"target": "T3, CTR.38–141 N130D (CTR ECD; HEK293S GnTI^−, Endo H) (Homo sapiens, UniProt P30988, N130D)", "T3 sequence (P30988 38-141 N130D)": "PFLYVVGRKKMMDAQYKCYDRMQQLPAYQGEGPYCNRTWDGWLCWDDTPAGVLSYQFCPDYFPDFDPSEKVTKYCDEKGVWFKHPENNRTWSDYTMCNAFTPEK", "assay": "FP saturation binding, CTR.38–141 N130D, Endo H", "settings": "N130D vs Endo H-treated WT"}, "[4]": {"target": "T4, Glycan-free CTR.38–141 WT (CTR ECD; E. coli) (Homo sapiens, UniProt P30988)", "T4 sequence (P30988 38-141)": "T3 sequence (P30988 38-141 N130D) with D93N", "assay": "FP saturation binding, glycan-free CTR.38–141 WT", "settings": "glycan-free vs Endo H-treated WT"}, "[5]": {"tested_on": "glucagon-like peptide 1 receptor (GLP-1R)", "settings": "cited from earlier work"}, "[6]": {"tested_on": "glucagon-like peptide 1 receptor (GLP-1R)", "settings": "cited from earlier work", "remark": "listed apart in the source"}, "[7]": {"tested_on": "IL-7 receptor α unit (IL-7Rα) ectodomain", "settings": "cited from earlier work"}, "[8]": {"tested_on": "Pituitary adenylate cyclase activating polypeptide (PACAP) type I (PAC1) receptor", "settings": "tunicamycin treatment, binding capacity not altered; cited from earlier work"}, "[9]": {"tested_on": "PTH type 1 receptor (PTH1R)", "settings": "cited from earlier work"}, "CTR ECD": {"tested_on": "CTR ECD", "settings": "isolated ECD; cited from earlier work"}, "CTR": {"tested_on": "CTR", "settings": "cited from earlier work"}},
  "note": "Residue numbers refer to the chain shown, from its start. Residues, ends and D or L forms follow the SMILES beside them. *: point of attachment. FITC = O=C1OC2(c3ccc(O)cc3Oc3cc(O)ccc32)c2ccc(NC(=S)*)cc21; Ahx = NCCCCCC(=O)O",
  "data": [
    {"compound": "CC(C)C[C@H](NC(=O)[C@H](CCCNC(=N)N)NC(=O)[C@@H](NC(=O)[C@H](CC(C)C)NC(=O)[C@H](Cc1ccccc1)NC(=O)[C@H](CC(N)=O)NC(=O)[C@H](C)NC(=O)CCCCCNC(=S)Nc1ccc2c(c1)C(=O)OC21c2ccc(O)cc2Oc2cc(O)ccc21)C(C)C)C(=O)N[C@@H](CCC(N)=O)C(=O)N[C@H](C(=O)N[C@@H](Cc1ccc(O)cc1)C(=O)N1CCC[C@H]1C(=O)N[C@@H](CCCNC(=N)N)C(=O)N[C@H](C(=O)N[C@@H](CC(N)=O)C(=O)N[C@H](C(=O)NCC(=O)N[C@@H](C)C(=O)N[C@@H](CC(N)=O)C(=O)N[C@H](C(=O)N[C@@H](Cc1ccc(O)cc1)C(N)=O)[C@@H](C)O)C(C)C)[C@@H](C)O)[C@@H](C)O", "note": "[FITC-AC413(6–25)] ({FITC-Ahx}-ANFLVRLQTYPRTNVGANTY-NH2; N-terminus and C-terminus assumed)", "values": [
      {"measurement": "pKD", "setting": "[1]", "value": "< 5.0"},
      {"measurement": "pKD", "setting": "RAMP1-CTR.34–141 N130D", "value": "5.12 ± 0.07"},
      {"measurement": "pKD", "setting": "[2]", "value": "6.01 ± 0.03"}
    ]},
    {"compound": "C[C@@H](O)[C@H](NC(=O)[C@H](CC(N)=O)NC(=O)[C@@H](NC(=O)[C@H](CCCNC(=N)N)NC(=O)[C@@H]1CCCN1C(=O)[C@H](Cc1ccc(O)cc1)NC(=S)Nc1ccc2c(c1)C(=O)OC21c2ccc(O)cc2Oc2cc(O)ccc21)[C@@H](C)O)C(=O)NCC(=O)N[C@@H](CO)C(=O)NCC(=O)N[C@H](C(=O)N1CCC[C@H]1C(N)=O)[C@@H](C)O", "note": "[FITC-sCT(22–32)] ({FITC}-YPRTNTGSGTP-NH2)", "values": [
      {"measurement": "affinity decrease", "setting": "[3]", "value": "over 5 fold"},
      {"measurement": "affinity decrease", "setting": "[4]", "value": "over 5 fold"}
    ]},
    {"compound": "GLP-1: GLP-1, ligand of glucagon-like peptide 1 receptor", "values": [
      {"measurement": "signaling potency, double mutation of two N-glycosylation sites", "setting": "[5]", "value": "significantly reduced GLP-1 affinity and signaling potency"},
      {"measurement": "affinity, double mutation of two N-glycosylation sites", "setting": "[6]", "value": "significantly reduced GLP-1 affinity"}
    ]},
    {"compound": "IL-7: IL-7, ligand of IL-7 receptor α unit", "values": [
      {"measurement": "association rate with N-glycosylated receptor", "setting": "[7]", "value": "accelerated association rate"},
      {"measurement": "effect of N-glycosylation on binding affinity", "setting": "[7]", "value": "significantly increased IL-7 binding affinity"}
    ]},
    {"compound": "PACAP-27", "values": [
      {"measurement": "affinity decrease by tunicamycin", "setting": "[8]", "value": 30, "unit": "fold"}
    ]},
    {"compound": "PTH: PTH, ligand of PTH type 1 receptor", "values": [
      {"measurement": "binding affinity, N161D mutation", "setting": "[9]; N161D mutation of PTH1R", "value": "did not change the binding affinity for PTH"},
      {"measurement": "binding affinity after tunicamycin", "setting": "[9]; human PTH1R expressed in mammalian cells, tunicamycin treatment", "value": "no changes in PTH binding affinity"}
    ]},
    {"compound": "calcitonin", "values": [
      {"measurement": "binding affinity enhancement by CTR N-glycosylation", "setting": "CTR ECD", "value": "~ 10 fold"}
    ]},
    {"compound": "salmon calcitonin", "values": [
      {"measurement": "affinity vs human calcitonin", "setting": "CTR", "value": "higher affinity than human calcitonin"}
    ]}
  ]
}
